Data set [1] can be described thus: Cytotoxicity against human PBL assessed as reduction in cell viability in presence of mitogenic stimulus phytohaemagglutinin incubated for 72 hrs by MTT assay. The data set is classed as cell-based. In a few lines:
(§1)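 PBLs from healthy donor buffy coats isolated by density-gradient centrifugation, washed, held overnight at 1.0 × 10^6 cells/mL in RPMI-1640 with 10% FBS. Nonadherent cells reseeded at 5 × 10^5 cells/mL, either with 2.5 μg/mL PHA (proliferating) or without (resting). Graded compound concentrations for 72 h, viability by MTT. GI50 = concentration inhibiting growth 50%; mean ± SEM of three separate experiments.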

A short description of data set [2]: Cytotoxicity against human PBL assessed as reduction in cell viability incubated for 72 hrs by MTT assay. The data set is classed as cell-based. To be noted: peripheral blood lymphocytes (PBL). In a few lines: as §1
On the technique in general: Formazan colour is commonly taken as a measure of viable cells.

Data set [3] has as its system HeLa. As to the kind of experiment: Induction of cell cycle arrest in human Hela cells assessed as accumulation at G2/M phase at 0.25 uM incubated for 24 hrs by PI staining based flow cytometric analysis. The data set is classed as functional. In a few lines:
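HeLa cells (5 × 10^5) exposed to compound at several concentrations for 24 h, then collected, fixed in ice-cold 70% ethanol, treated with lysis buffer containing RNase A and 0.1% Triton X-100, stained with propidium iodide. DNA content measured by flow cytometry; percentage of cells in each cycle phase derived from DNA histograms. Mean ± SEM of three experiments.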
A general note: Flow cytometry measures light scatter and fluorescence of single cells or particles in a stream.

Data set [4] has as its system HeLa. Put plainly: Induction of cell cycle arrest in human Hela cells assessed as reduction of cells at S phase 1 uM incubated for 24 hrs by PI staining based flow cytometric analysis. The data set is classed as functional.
Data set [5] concerns HeLa. As to the kind of experiment: Induction of cell cycle arrest in human Hela cells assessed as accumulation at M phase at 1 uM incubated for 24 hrs by PI staining based flow cytometric analysis. The format is functional.
Data set [6] deals with HeLa. Put plainly: Induction of apoptosis in human HeLa cells assessed as cleaved PARP protein expression at 0.1 uM incubated for 48 hrs by Western blot analysis relative to control. The data set is classed as functional. In a few lines:
(§2)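 HeLa cells treated at 0.1 or 0.5 μM for 24 or 48 h, washed in ice-cold PBS, lysed on ice 30 min, cleared at 15 000g, 4 °C. 10 μg protein per lane on SDS-PAGE, transferred to PVDF, blocked overnight in 5% BSA at 4 °C. Primary antibodies 2 h at room temperature, peroxidase secondaries 1 h, ECL detection. Membranes reprobed for GAPDH; densitometry reported as protein/GAPDH ratio.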
(In western blotting, separated proteins are transferred to a membrane and probed.)

The subject of data set [7] is HeLa. As to the kind of experiment: Induction of apoptosis in human HeLa cells assessed as cleaved PARP protein expression at 0.5 uM incubated for 24 hrs by Western blot analysis relative to control. The format is functional. Put shortly: as §2
The test system of data set [8] is HeLa. Put plainly: Induction of apoptosis in human HeLa cells assessed as cleaved PARP protein expression at 0.1 uM incubated for 24 hrs by Western blot analysis relative to control. The data set is classed as functional. In a few lines:
as §2

Data set [9] has as its system HeLa. As to the kind of experiment: Induction of reactive oxygen species generation in human HeLa cells at 0.5 uM treated for 48 hrs by H2DCFDA staining based flow cytometry. The format is functional, cell-based. Put shortly:
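After treatment, HeLa cells pelleted and resuspended in PBS containing 0.1 μM H2DCFDA, incubated 30 min at 37 °C, then washed back into PBS. DCF fluorescence measured by flow cytometry (excitation 488 nm, emission 530 nm). Mean ± SEM of three independent experiments.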

Data set [10] concerns HeLa. Put plainly: Induction of apoptosis in human Hela cells assessed as increase in necrotic cells at 0.5 uM incubated for 24 to 48 hrs by Annexin V-FITC/propidium iodide staining based flow cytometry. The data set is classed as functional, cell-based. The note with it: time hrs 24-48. Put shortly: (§3)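 HeLa cells exposed 24 or 48 h, harvested, double-stained with annexin-V-FITC and PI, then read by flow cytometry. Gates: live (annexin-V–/PI–), early apoptotic (annexin-V+/PI–), late apoptotic (annexin-V+/PI+), necrotic (annexin-V–/PI+). Mean ± SEM of three independent experiments.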

Data set [11] relates to HeLa. As to the kind of experiment: Induction of apoptosis in human Hela cells assessed as increase in apoptotic cells at 0.5 uM incubated for 24 to 48 hrs by Annexin V-FITC/propidium iodide staining based flow cytometry. The data set is classed as functional, cell-based. The note with it: time hrs 24-48. Put shortly: as §3
The subject of data set [12] is HeLa. As to the kind of experiment: Induction of cell cycle arrest in human Hela cells assessed as cdc25c expression at 0.1 uM incubated for 48 hrs by Western blot analysis relative to control. The data set is classed as functional. Put shortly:
as §2

Data set [13] relates to HeLa. As to the kind of experiment: Induction of cell cycle arrest in human Hela cells assessed as cdc25c expression at 0.5 uM incubated for 24 hrs by Western blot analysis relative to control. The data set is classed as functional. Put shortly:
as §2

Data set [14] concerns HeLa. As to the kind of experiment: Induction of cell cycle arrest in human Hela cells assessed as cdc25c expression at 0.1 uM incubated for 24 hrs by Western blot analysis relative to control. The data set is classed as functional. In a few lines:
as §2

The test system of data set [15] is HeLa. As to the kind of experiment: Induction of cell cycle arrest in human Hela cells assessed as accumulation at G2/M phase at 0.125 uM incubated for 24 hrs by PI staining based flow cytometric analysis. The data set is classed as functional. In a few lines: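 5 × 10^5 HeLa cells treated 24 h over a range of concentrations, fixed in ice-cold 70% ethanol, treated with lysis buffer containing RNase A and 0.1% Triton X-100, PI-stained. DNA content read by flow cytometry; phase distribution is mean ± SEM of three experiments.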

Data set [16] deals with HeLa. Put plainly: Induction of cell cycle arrest in human Hela cells assessed as accumulation at G2/M phase incubated for 24 hrs by PI staining based flow cytometric analysis. The format is functional.
The subject of data set [17] is HeLa. As to the kind of experiment: Induction of apoptosis in human HeLa cells assessed as cleaved PARP protein expression at 0.5 uM incubated for 48 hrs by Western blot analysis relative to control. The data set is classed as functional. In a few lines: as §2
For data set [18], the system named is HeLa. Put plainly: Induction of cell cycle arrest in human Hela cells assessed as phosphorylated cdc2 expression at 0.1 uM incubated for 24 hrs by Western blot analysis relative to control. The format is functional. Put shortly: as §2
Data set [19] relates to HeLa. Put plainly: Induction of cell cycle arrest in human Hela cells assessed as phosphorylated cdc2 expression at 0.5 uM incubated for 24 hrs by Western blot analysis relative to control. The format is functional. Put shortly: as §2
The test system of data set [20] is HeLa. As to the kind of experiment: Induction of cell cycle arrest in human Hela cells assessed as phosphorylated cdc2 expression at 0.1 uM incubated for 48 hrs by Western blot analysis relative to control. The data set is classed as functional. In a few lines:
as §2

For data set [21], the system named is HeLa. As to the kind of experiment: Induction of cell cycle arrest in human Hela cells assessed as phosphorylated cdc2 expression at 0.5 uM incubated for 48 hrs by Western blot analysis relative to control. The format is functional. Put shortly:
as §2

Data set [22] relates to HeLa. Put plainly: Induction of cell cycle arrest in human Hela cells assessed as cyclin B expression at 0.1 uM incubated for 24 hrs by Western blot analysis relative to control. The format is functional. Put shortly: as §2
Data set [23] deals with HeLa. Put plainly: Induction of cell cycle arrest in human Hela cells assessed as cyclin B expression at 0.5 uM incubated for 24 hrs by Western blot analysis relative to control. The format is functional. Put shortly:
as §2

The subject of data set [24] is HeLa. Put plainly: Induction of cell cycle arrest in human Hela cells assessed as cyclin B expression at 0.1 uM incubated for 48 hrs by Western blot analysis relative to control. The format is functional. In a few lines: as §2
For data set [25], the system named is HeLa. As to the kind of experiment: Induction of cell cycle arrest in human Hela cells assessed as cyclin B expression at 0.5 uM incubated for 48 hrs by Western blot analysis relative to control. The format is functional. In a few lines: as §2
Data set [26] concerns HeLa. Put plainly: Induction of apoptosis in human HeLa cells assessed as MCL1 protein expression at 0.1 uM incubated for 24 hrs by Western blot analysis relative to control. The data set is classed as functional. In a few lines: as §2
The test system of data set [27] is HeLa. Put plainly: Induction of apoptosis in human HeLa cells assessed as MCL1 protein expression at 0.5 uM incubated for 24 hrs by Western blot analysis relative to control. The data set is classed as functional. In a few lines: as §2
Data set [28] relates to HeLa. As to the kind of experiment: Induction of apoptosis in human HeLa cells assessed as MCL1 protein expression at 0.1 uM incubated for 48 hrs by Western blot analysis relative to control. The data set is classed as functional. In a few lines:
as §2

The test system of data set [29] is HeLa. As to the kind of experiment: Induction of apoptosis in human HeLa cells assessed as MCL1 protein expression at 0.5 uM incubated for 48 hrs by Western blot analysis relative to control. The format is functional. Put shortly: as §2
Data set [30] relates to HeLa. Put plainly: Induction of apoptosis in human HeLa cells assessed as XIAP protein expression at 0.1 uM incubated for 24 hrs by Western blot analysis relative to control. The format is functional. In a few lines:
as §2

For data set [31], the system named is HeLa. Put plainly: Induction of apoptosis in human HeLa cells assessed as XIAP protein expression at 0.5 uM incubated for 24 hrs by Western blot analysis relative to control. The data set is classed as functional. In a few lines: as §2
In data set [32] the test system is HeLa. Put plainly: Induction of apoptosis in human HeLa cells assessed as XIAP protein expression at 0.1 uM incubated for 48 hrs by Western blot analysis relative to control. The data set is classed as functional. In a few lines:
as §2

The source made the active and inactive calls. The calls are words filed in the database; no cut-off is given here. A value given as a limit tells only on which side of the number the result lay.

The term GI50 denotes the concentration that inhibits growth by half.

In the case of `CCOC(=O)c1c(Cl)c2c(n1Cc1cc(OC)cc(OC)c1)-c1oncc1CCC2`, the GI50 at 72 h in data set [1] and in [2] was more than 100 µM throughout. Moreover, the outcome in the data set with HeLa [3] was Active.
For `CCOC(=O)c1cc2c(n1Cc1cccc(OC)c1)-c1oncc1CCC2`, the outcome in the data set with HeLa [4] and with HeLa [5] was Active. Also, the GI50 at 72 h in data set [1] and in data set [2] was more than 100 µM each time.
With `CCOC(=O)c1cc2c(n1Cc1cc(OC)cc(OC)c1)-c1oncc1CCC2`, the “fold change (FC)” value worked out at 13.8 with HeLa [6]; 42.13 in the data set with HeLa [7]; 17.65 with HeLa [8]; 0.23 with HeLa [12]; 0.05 in the data set with HeLa [13]; 0.23 in the data set with HeLa [14]. Besides, the “fold change (FC)” value was 42.83 in the data set with HeLa [17]; 0.51 in the data set with HeLa [18]; 0.31 in the data set on HeLa [19]; 0.17 in the data set on HeLa [20]; 0.31 with HeLa [21]; 18.74 with HeLa [22]. Further, the “fold change (FC)” value worked out at 64.07 in the data set with HeLa [23]; 2.39 with HeLa [24]; 2.05 in the data set on HeLa [25]; 0.37 with HeLa [26]; 0.11 in the data set on HeLa [27]; 0.37 in the data set on HeLa [28]. For the same compound, the “fold change (FC)” value with HeLa [29] is on record as 0.38; in the data set with HeLa [30], 0.91; with HeLa [31], 0.54; in the data set on HeLa [32] it was 0.12. Also, the outcome in the data set with HeLa [9], with HeLa [10], with HeLa [11] and with HeLa [15] was Active. For the same compound, the Activity result in the data set with HeLa [16] was “Dose-dependent effect”. For the same compound, the GI50 at 72 h in data set [1] and in data set [2] was more than 100 µM each time.

These data come from ChEMBL document CHEMBL4665839, “Pyrrolo[2',3':3,4]cyclohepta[1,2-d][1,2]oxazoles, a New Class of Antimitotic Agents Active against Multiple Malignant Cell Types” (J Med Chem, 2020).
